Assay outcomes: PubChem BioAssay, several laboratories
Runt-CBFb FRET – inhibitors of human RUNX1 Runt domain binding to CBFb | actives 0.46% (n = 220,000) | Q01196+Q13951 | inhibition, % at 20 µM | Cerulean-Runt/Venus-CBFb FRET ratio 530/480, 1 h | AID 1496;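 active means inhibition over about 50% at 20 µM in the single-dose screen, limit read from the data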;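 further: 0% = DMSO wells and 100% = excess unlabeled CBFb competitor control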
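Doses: 20 µM compound in 1% DMSO | Material: Cerulean-labeled Runt domain protein | Amount: Each fluorescent fusion protein 100 nM | Schedule: Two 1 h room-temperature incubations shielded from light | Measured by: FRET fluorescence | Evaluation: Loss of energy transfer signal | Controls: Unlabeled CBFb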
Runt-SMMHC FRET – Runt domain-CBFb-SMMHC interaction inhibition. Q01196+Q13951. Cerulean-Runt/Venus-CBFb-SMMHC FRET ratio 530/480, 1 h. inhibition, % at 20 µM. actives 0.74% (n = 220,000);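 active means mean inhibition across duplicate retests at 20 µM reaching about 50%, limit read from the data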;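 further: 0% = DMSO wells and 100% = wells with excess untagged CBFb-SMMHC; inhibitors lower the FRET ratio by blocking Runt binding to CBFb-SMMHC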
RanGTP-Impb inh – disruptors of Ran-importin-beta complex formation – biochemical, FRET, CFP-Ran, YFP-importin-beta, homogeneous, primary screen | AID 2216 | cell-free CFP-Ran/YFP-importin-beta FRET ratio | inhibition, % (concentration not given with the values) | actives 1.1% (n = 300,000);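 active means more than half of the replicate wells show a fall in the fluorescence ratio signal beyond about 16%, limit read from the data, passing the limit was not always enough; inconclusive means exactly half of the replicate wells pass the set limit; inactive means fewer than half of replicates pass the limit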;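 further: 0% = DMSO wells and 100% = Ran loaded with GDP instead of GTP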
Hck Nef HTS – human Hck-Nef kinase inhibition; P08631; Recombinant Hck-YEEI plus Nef, Z-Lyte FRET kinase assay; inhibition, % at 20 µM; actives 0.68% (n = 220,000);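 active means Hck-Nef kinase inhibition above about 50%, limit read from the data; inactive means inhibition below that limit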;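 further: 0% = DMSO with Hck plus Nef and 100% = Hck alone without Nef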
Target sequence (P08631 whole entry, looked up): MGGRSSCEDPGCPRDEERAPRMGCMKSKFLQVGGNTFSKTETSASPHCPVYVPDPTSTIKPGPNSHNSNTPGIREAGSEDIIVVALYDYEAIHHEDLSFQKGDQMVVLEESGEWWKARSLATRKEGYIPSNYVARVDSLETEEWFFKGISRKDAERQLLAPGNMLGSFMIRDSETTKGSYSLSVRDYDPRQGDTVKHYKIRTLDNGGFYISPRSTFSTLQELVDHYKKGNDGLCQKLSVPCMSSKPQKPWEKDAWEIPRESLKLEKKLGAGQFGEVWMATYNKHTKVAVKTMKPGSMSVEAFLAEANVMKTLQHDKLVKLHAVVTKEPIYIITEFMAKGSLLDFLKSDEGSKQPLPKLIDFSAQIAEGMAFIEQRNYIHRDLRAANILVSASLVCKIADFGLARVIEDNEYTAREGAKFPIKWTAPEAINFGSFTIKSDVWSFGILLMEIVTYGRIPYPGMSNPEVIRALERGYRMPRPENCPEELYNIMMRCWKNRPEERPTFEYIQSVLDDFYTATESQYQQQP
* = called active by the depositor; ? = inconclusive; . = no result shown. Sampled rows, rich in hits. Any-hit rate of the full collection: about 1.7%.

SMILES	Runt-CBFb FRET	Runt-SMMHC FRET	RanGTP-Impb inh	Hck Nef HTS
Cc1onc(-c2ccccc2)c1C(=O)Nc1sc2c(c1C#N)CCC2	8.6	7.2	46.3*	17.9
CCOC(=O)c1ccc(N2C(=O)c3n[nH]c(C)c3C2c2cccnc2)cc1 (centres undefined)	0.4	3.8	0.3	-1.3
Cc1ccc(S(=O)(=O)c2cc3c(=O)n4ccccc4nc3n(Cc3ccco3)c2=N)cc1C	13.9	-13.8	75.8*	0.4
Cc1cccc(NC(=O)/C(C#N)=C/c2cn(CC(=O)NCc3ccco3)c3ccccc23)c1C	-60.4	-45.6	56.7*	6.2
CCOC(=O)CC(=O)CSc1nc2c(cc1C#N)CCCCCC2	40.5	50.2*	13.6	.
COc1ccc(-c2cc(C(F)(F)F)c3c(n2)sc2c(O)cc(=O)[nH]c23)c(OC)c1	-11.7	-114.6	-41.8	-3.5
Nc1c(/C=C2\C=Nc3ccccc32)c(=O)nc2sc(CC(=O)N3CCOCC3)nn12	.	.	20.3*	.
CCc1nc(SCC(=O)Nc2ccc(N(C)C)cc2)c2ccccc2n1	4.8	3.6	-1.6	25.0
COC(=O)Cc1cc(=O)oc2cc(O)ccc12	80.1*	92.2*	69.2*	102.3*
CCN(CC)c1ccc2cc(C(=O)NNC(=O)c3ccc(S(=O)(=O)N4CCCCC4)cc3)c(=O)oc2c1	66.1*	63.2*	118.8*	1.0
CCN1C(=O)[C@@H]2[C@H](C1=O)[C@@H]1C(=O)Nc3ccccc3C(=O)N1[C@@H]2c1ccc(Br)cc1	.	.	-2.4	.
COC(=O)[C@@H]1Cc2c([nH]c3ccccc23)C2CCC(=O)N21 (some centres undefined)	.	.	0.7	.
Cc1cccc(C(=O)N/N=C/c2coc3ccccc3c2=O)c1	.	.	-0.4	.
NS(=O)(=O)c1ccc(N/N=C/c2ccccc2C(=O)O)c([N+](=O)[O-])c1	-2.8	1.5	-4.2	-2.9
COC(=O)c1cc([N+](=O)[O-])c(-n2cncn2)c([N+](=O)[O-])c1	.	.	?	26.3
CN(C(=O)COc1ccc(-c2nnco2)cc1)C1CCS(=O)(=O)C1 (centres undefined)	.	.	-1.3	.
CC(=O)Nc1nn(C)c2nc3cc(C)ccc3cc12	-2.4	-8.2	8.9	10.1
O=C(/C=C/c1ccco1)NC(=S)Nc1ccccc1N1CCCC1	24.8	36.0	-12.1	21.0
C=CCn1cc(C(=O)NCCCOC)c(=O)c2cc(S(=O)(=O)N(CC)CC)ccc21	-6.5	-3.0	-2.4	0.1
CC1CCCN(Cc2c(O)ccc3c4c(c(=O)oc23)CCCC4)C1 (centres undefined)	44.6	78.7*	10.4	64.4*
COc1ccc(C2C(C#N)=C(N)N(N(C)C)C3=C2C(=O)CC(C)(C)C3)cc1 (centres undefined)	.	.	3.4	.
N#CC1=C(N)SC(N)=C(C#N)C1CCC1CCCCC1	21.9	35.0	50.5*	3.7
Cc1ccc(S(=O)(=O)NCC(=O)OCC(=O)c2ccc(Cl)s2)cc1	.	.	2.2	.
CCOC(=O)c1sc2c(c1C)C(c1cccs1)C1=C(CCCC1=O)N2 (centres undefined)	99.3*	111.4*	?	17.5
O=C(Nc1ccccc1)c1ccc2ccccc2n1	-3.0	-0.3	-1.3	23.2
SMILES	Runt-CBFb FRET	Runt-SMMHC FRET	RanGTP-Impb inh	Hck Nef HTS
COC(=O)[C@H]1[C@H]2C[C@H]3c4[nH]c5ccccc5c4CCN3C[C@H]2CC[C@@H]1O	.	.	42.9*	.
Cc1cc(C)c2nc(-c3ccccn3)cc(C(=O)Nc3ccc(S(=O)(=O)Nc4cc(C)on4)cc3)c2c1	-5.1	-25.2	-0.7	2.4
O=c1oc2c(CN3CCOCC3)c(O)ccc2c2c1CCC2	20.6	54.1*	.	85.5*
C#Cc1ccc([C@H]2C=C(C(=O)NCc3ccccc3)O[C@@H](OCc3ccc(CO)cc3)C2)cc1	.	.	4.1	.
COc1ccc(CNC(=O)COc2ccc([N+](=O)[O-])cc2)cc1	-0.4	-1.6	37.1*	1.8
N#Cc1ccc(Oc2cccc3cccnc23)c([N+](=O)[O-])c1	.	.	34.8*	.
Cc1ccc2c(c1)CC1(CN2C)C(=O)OC2(CCCCC2)OC1=O	-4.1	-29.5	25.9*	8.2
CC(c1nc2ccccc2c(=O)[nH]1)N(C)c1ccc2ccccc2c1 (centres undefined)	2.5	3.2	96.2*	-1.1
CC(OC(=O)c1cc(-c2cccnc2)nc2ccccc12)C(=O)Nc1ccc2ccccc2c1 (centres undefined)	-4.5	-105.8	-2.3	1.5
O=C(NCCCN1CCOCC1)C(=O)NCc1ccccc1	0.5	-0.8	-0.6	13.0
CC(=Nc1cccc(C)c1)c1sc2ccccc2c1O	33.0	67.6*	25.8*	-2.0
COc1ccc2oc(=O)c(C(=O)OCc3ccccc3)cc2c1	.	.	18.5*	.
CCN(CC)c1ccc2cc(C#N)c(=O)oc2c1	81.8*	92.3*	115.2*	13.6
Nc1c(C=C2C=CC(=O)C=C2)c(=O)nc2sc(CC(=O)N3CCOCC3)nn12	.	.	6.9	.
COc1cccc(NC(=O)CSc2nc(=O)n(Cc3ccncc3)c3c2CCCC3)c1	.	.	5.2	.
CC(C)OC(=O)c1sc2nc(-c3ccccc3)ccc2c1N	-0.7	4.3	20.2*	0.1
CCOC(=O)C1C(=O)C=C(c2ccc(C)cc2)CC1c1ccco1 (centres undefined)	10.2	10.1	?	-1.8
COc1ccc(-c2nc(SC(C)C(=O)NCC3CCCO3)n[nH]2)cc1 (centres undefined)	.	.	0.8	.
NSc1nc(N)c2nc(-c3ccccc3)c(-c3ccccc3)nc2n1	43.1	69.3*	36.2*	20.0
O=c1[nH]c(N/N=C/c2ccccc2)nc2ccccc12	37.6	50.5*	?	5.9
COc1ccc(N(CC(=O)NC2CCCC2)C(=O)Cn2nnc(-c3ccc(F)cc3)n2)cc1	.	.	8.6	.
O=c1[nH]c(Nc2ccccc2Cl)cc2ccccc12	.	.	38.5*	.
CCN(CC)CCN1C(=O)C(=O)/C(=C(/O)c2cccc(OC)c2)C1c1ccccn1 (centres undefined)	1.4	-5.1	42.7*	2.0
O=C1CCCC(=O)N1c1ccc(N2CCN(c3ccc([N+](=O)[O-])cc3)CC2)c([N+](=O)[O-])c1	-1.2	-1.2	-2.2	0.3
C=CCn1c(=N)c(C(=O)NCCCOC)cc2c(=O)n3cc(C)ccc3nc21	10.4	79.3*	2.2	187.3*
SMILES	Runt-CBFb FRET	Runt-SMMHC FRET	RanGTP-Impb inh	Hck Nef HTS
COc1cc2nc3c4ccccc4n(CC#N)c3nc2cc1OC	20.7	51.4*	9.4	2.1
N#CC1=C(N)N(c2ccccc2C#N)C2=C(C(=O)CCC2)C1c1ccsc1 (centres undefined)	14.8	18.1	29.6*	0.9
c1ccc2c3c([nH]c2c1)-c1[nH]ncc1CC3	-0.7	-12.9	-3.9	42.1
CCOC(=O)c1nc2nc(-c3cccs3)cc(C(F)(F)F)n2n1	4.2	17.7	-1.1	9.0
Cn1c(=O)n(C)c2cc(/C=C(/C#N)C(=O)NCc3ccco3)ccc21	0.1	1.9	0.4	22.8
Cc1cc(C)c2c(n1)SCC(=O)N2CC(=O)Nc1c(C)cccc1C	.	.	-4.0	.
